{"source": "ChEMBL document CHEMBL3576792", "about": "“Enhancement of antibiotic activity against multidrug-resistant bacteria by the efflux pump inhibitor 3,4-dibromopyrrole-2,5-dione isolated from a Pseudoalteromonas sp” (J Nat Prod, 2015)", "key": {"Escherichia coli [1]": {"test_system": "Escherichia coli", "assay": "Potentiation of oxacillin-induced antibacterial activity Escherichia coli transformed with plasmid carrying MG1655 deltaBC/pXYM assessed as oxacillin MIC by p-iodonitrotetrazolium chloride colorimetric assay", "assay_type": "functional", "method_in_brief": "(§1)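 Checkerboard microdilution in Mueller-Hinton broth: two-fold dilutions of antibiotic crossed with dilutions of test compound above, at and below their MICs. Growth was read by INT colorimetric assay, with MIC as the lowest concentration showing no visible growth. FICs and FIC index were derived from these MICs. ΔBC/pABM and ΔBC/pXYM strains were grown with 100 μg/mL ampicillin and 1 mM IPTG.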"}, "Escherichia coli [2]": {"test_system": "Escherichia coli", "assay": "Effect on intracellular H33342 accumulation in Escherichia coli AG100A delta acrAB mutant at 0.06 ug/ml after 60 mins by accumulation assay", "assay_type": "functional", "method_in_brief": "(§2)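 Cells grown in Luria broth at 37 °C, 200 rpm to OD600 1.0, then washed twice in PBS and diluted in glucose-free PBS to OD600 0.3. H33342 was used at 2.5 μM with 22 mM glucose at 37 °C and allowed to accumulate for ~30 min. Compound was then added and fluorescence (Ex 350/Em 460 nm) followed for 60 min. Values are the mean RFU of the final 4 min, after media-plus-compound background was subtracted. Run in duplicate, n = 8.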"}, "Escherichia coli [3]": {"test_system": "Escherichia coli", "assay": "Potentiation of oxacillin-induced antibacterial activity Escherichia coli transformed with plasmid carrying MG1655 deltaBC/pABM by p-iodonitrotetrazolium chloride colorimetric assay", "assay_type": "functional, organism-based", "method_in_brief": "as §1"}, "Escherichia coli [4]": {"test_system": "Escherichia coli", "assay": "Potentiation of kanamycin-induced antibacterial activity Escherichia coli transformed with plasmid carrying MG1655 deltaBC/pXYM by p-iodonitrotetrazolium chloride colorimetric assay", "assay_type": "functional"}, "Escherichia coli [5]": {"test_system": "Escherichia coli", "assay": "Potentiation of oxacillin-induced antibacterial activity Escherichia coli transformed with plasmid carrying MG1655 deltaBC/pXYM by p-iodonitrotetrazolium chloride colorimetric assay", "assay_type": "functional"}, "Escherichia coli K-12 [6]": {"test_system": "Escherichia coli K-12", "assay": "Inhibition of AcrAB-TolC pump in Escherichia coli K-12 AG100 assessed as inhibition of H33342 accumulation at 1 ug/ml after 60 mins by accumulation assay", "method_in_brief": "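AG100 (wild-type K-12) or AG100A (ΔacrAB) grown in Luria broth at 37 °C and 200 rpm to OD600 1.0, PBS-washed, diluted to OD600 0.3. Cells given 2.5 μM H33342 with 22 mM glucose at 37 °C for ~30 min until stable, then compound (0.06–64 μg/mL) added. Fluorescence (Ex 350/Em 460) read for 60 min, background subtracted. Final 4 time points averaged; one-way ANOVA/Dunnett vs Hoechst-only; n = 8.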"}, "Escherichia coli [7]": {"test_system": "Escherichia coli", "assay": "Effect on intracellular H33342 accumulation in Escherichia coli AG100A delta acrAB mutant at 16 ug/ml after 60 mins by accumulation assay", "assay_type": "functional", "method_in_brief": "as §2"}, "Escherichia coli [8]": {"test_system": "Escherichia coli", "assay": "Potentiation of chloramphenicol-induced antibacterial activity Escherichia coli transformed with plasmid carrying MG1655 deltaBC/pXYM assessed as chloramphenicol MIC by p-iodonitrotetrazolium chloride colorimetric assay", "assay_type": "functional", "method_in_brief": "as §1"}, "Escherichia coli [9]": {"test_system": "Escherichia coli", "assay": "Potentiation of piperacillin-induced antibacterial activity Escherichia coli AG102 overexpressing AcrAB-TolC by p-iodonitrotetrazolium chloride colorimetric assay", "assay_type": "functional"}, "Escherichia coli K-12 [10]": {"test_system": "Escherichia coli K-12", "assay": "Inhibition of AcrAB-TolC pump in Escherichia coli K-12 AG100 assessed as increase in intracellular H33342 fluorescence at 0.25 ug/ml after 60 mins by efflux inhibition assay", "assay_type": "cell-based"}, "Escherichia coli [11]": {"test_system": "Escherichia coli", "assay": "Potentiation of ciprofloxacin-induced antibacterial activity Escherichia coli transformed with plasmid carrying MG1655 deltaBC/pABM assessed as ciprofloxacin MIC by p-iodonitrotetrazolium chloride colorimetric assay", "assay_type": "functional", "method_in_brief": "as §1"}, "Escherichia coli [12]": {"test_system": "Escherichia coli", "assay": "Potentiation of levofloxacin-induced antibacterial activity Escherichia coli transformed with plasmid carrying MG1655 deltaBC/pXYM assessed as levofloxacin MIC by p-iodonitrotetrazolium chloride colorimetric assay", "assay_type": "functional", "method_in_brief": "as §1"}, "Escherichia coli [13]": {"test_system": "Escherichia coli", "assay": "Potentiation of kanamycin-induced antibacterial activity Escherichia coli AG102 overexpressing AcrAB-TolC by p-iodonitrotetrazolium chloride colorimetric assay", "assay_type": "functional"}, "Escherichia coli K-12 [14]": {"test_system": "Escherichia coli K-12", "assay": "Inhibition of AcrAB-TolC pump in Escherichia coli K-12 AG100 assessed as increase in intracellular H33342 fluorescence at 0.06 ug/ml after 60 mins by efflux inhibition assay", "assay_type": "cell-based", "method_in_brief": "(§3)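 AG100 (wild-type K-12) or AG100A (ΔacrAB) cells were grown in Luria broth at 37 °C and 200 rpm to OD600 1.0, PBS-washed and diluted to OD600 0.3. Cells took up 2.5 μM Hoechst 33342 with 22 mM glucose at 37 °C for about 30 min, then compound (0.06–64 μg/mL) or PAβN (15.6 μg/mL) was added. Fluorescence (Ex 350/Em 460 nm) was followed for 60 min and corrected for background. The last four time points were compared to dye-only control by ANOVA with Dunnett's test, run in duplicate.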"}, "Escherichia coli [15]": {"test_system": "Escherichia coli", "assay": "Potentiation of ciprofloxacin-induced antibacterial activity Escherichia coli transformed with plasmid carrying MG1655 deltaBC/pABM by p-iodonitrotetrazolium chloride colorimetric assay", "assay_type": "functional"}, "Escherichia coli K-12 [16]": {"test_system": "Escherichia coli K-12", "assay": "Inhibition of AcrAB-TolC pump in Escherichia coli K-12 AG100 assessed as […] at 0.25 ug/ml after 60 mins by accumulation assay", "method_in_brief": "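Cells grown in Luria broth at 37 °C, 200 rpm to OD600 1.0, washed twice in PBS and diluted in glucose-free PBS to OD600 0.3. Cells were given 2.5 μM H33342 with 22 mM glucose at 37 °C for ~30 min until stable, then compound added (0.06–64 μg/mL). Fluorescence (Ex 350/Em 460 nm) was read for 60 min, background subtracted, and the final 4 min averaged (n = 8).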"}, "Escherichia coli [17]": {"test_system": "Escherichia coli", "assay": "Potentiation of tetracycline-induced antibacterial activity Escherichia coli transformed with plasmid carrying MG1655 deltaBC/pABM by p-iodonitrotetrazolium chloride colorimetric assay", "assay_type": "functional"}, "Escherichia coli [18]": {"test_system": "Escherichia coli", "assay": "Potentiation of levofloxacin-induced antibacterial activity Escherichia coli transformed with plasmid carrying MG1655 deltaBC/pXYM MIC by p-iodonitrotetrazolium chloride colorimetric assay", "assay_type": "functional"}, "Escherichia coli [19]": {"test_system": "Escherichia coli", "assay": "Potentiation of tetracycline-induced antibacterial activity Escherichia coli transformed with plasmid carrying MG1655 deltaBC/pABM assessed as tetracycline MIC by p-iodonitrotetrazolium chloride colorimetric assay", "assay_type": "functional", "method_in_brief": "as §1"}, "Escherichia coli [20]": {"test_system": "Escherichia coli", "assay": "Potentiation of erythromycin-induced antibacterial activity Escherichia coli transformed with plasmid carrying MG1655 deltaBC/pABM assessed as erythromycin MIC by p-iodonitrotetrazolium chloride colorimetric assay", "assay_type": "functional", "method_in_brief": "as §1"}, "Escherichia coli [21]": {"test_system": "Escherichia coli", "assay": "Antibacterial activity against Escherichia coli transformed with plasmid carrying MG1655 deltaBC/pABM by p-iodonitrotetrazolium chloride colorimetric assay", "assay_type": "functional", "method_in_brief": "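Two-fold broth microdilution in Mueller-Hinton broth, read by p-iodonitrotetrazolium chloride colorimetric assay. MIC is the lowest concentration giving no visible growth. MG1655 ΔacrB ΔtolC strains carrying pABM or pXYM were always cultured with 100 μg/mL ampicillin and 1 mM IPTG. Medium, inoculum and 1% DMSO (final) served as negative control.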"}, "Escherichia coli [22]": {"test_system": "Escherichia coli", "assay": "Potentiation of oxacillin-induced antibacterial activity Escherichia coli AG102 overexpressing AcrAB-TolC by p-iodonitrotetrazolium chloride colorimetric assay", "assay_type": "functional, organism-based", "method_in_brief": "as §1"}, "Escherichia coli [23]": {"test_system": "Escherichia coli", "assay": "(§4) Inhibition of AcrAB-TolC pump in Escherichia coli AG100 assessed as increase in intracellular H33342 fluorescence after 60 mins by efflux inhibition assay", "assay_type": "cell-based", "method_in_brief": "as §3"}, "[24]": {"assay": "as §4", "assay_type": "cell-based", "conditions": "AG100, 1 h", "method_in_brief": "as §3"}}, "note": "Activity calls are given as the source filed them. No cut-off for these calls is given here."}
{"smiles": "O=C1NC(=O)C(Br)=C1Br", "values": [{"measurement": "MIC", "setting": "Escherichia coli [1]", "value": 64, "unit": "µg/mL"}, {"measurement": "RFU", "setting": "Escherichia coli [2]", "value": 1020}, {"measurement": "fractional inhibitory concentration index (FICI)", "setting": "Escherichia coli [3]", "value": "inactive"}, {"measurement": "fractional inhibitory concentration index (FICI)", "setting": "Escherichia coli [4]", "value": 0.75}, {"measurement": "fractional inhibitory concentration index (FICI)", "setting": "Escherichia coli [5]", "value": 0.27}, {"measurement": "RFU", "setting": "Escherichia coli K-12 [6]", "value": 1010}, {"measurement": "RFU", "setting": "Escherichia coli [7]", "value": 1100}, {"measurement": "MIC", "setting": "Escherichia coli [8]", "value": 64, "unit": "µg/mL"}, {"measurement": "fractional inhibitory concentration index (FICI)", "setting": "Escherichia coli [9]", "value": 0.75}, {"measurement": "RFU", "setting": "Escherichia coli K-12 [10]", "value": -351}, {"measurement": "MIC", "setting": "Escherichia coli [11]", "value": 64, "unit": "µg/mL"}, {"measurement": "MIC", "setting": "Escherichia coli [12]", "value": 32, "unit": "µg/mL"}, {"measurement": "fractional inhibitory concentration index (FICI)", "setting": "Escherichia coli [13]", "value": 0.27}, {"measurement": "RFU", "setting": "Escherichia coli K-12 [14]", "value": -422}, {"measurement": "fractional inhibitory concentration index (FICI)", "setting": "Escherichia coli [15]", "value": 0.75}, {"measurement": "RFU", "setting": "Escherichia coli K-12 [16]", "value": 796}, {"measurement": "fractional inhibitory concentration index (FICI)", "setting": "Escherichia coli [17]", "value": 1}, {"measurement": "fractional inhibitory concentration index (FICI)", "setting": "Escherichia coli [18]", "value": 0.19}, {"measurement": "MIC", "setting": "Escherichia coli [19]", "value": 128, "unit": "µg/mL"}, {"measurement": "MIC", "setting": "Escherichia coli [20]", "value": 64, "unit": "µg/mL"}, {"measurement": "MIC", "setting": "Escherichia coli [21]", "value": 256, "unit": "µg/mL"}, {"measurement": "fractional inhibitory concentration index (FICI)", "setting": "Escherichia coli [22]", "value": "inactive"}, {"measurement": "inhibition", "setting": "Escherichia coli [23]", "value": "Dose-dependent effect"}, {"measurement": "IC50", "setting": "[24]", "value": 0.79, "unit": "µg/mL"}]}
